“And” between values parts separate entries of the source, which are not always exact repeats. Equal entries are not always repeated.
Columns and labels:
[1] = molecular target: T1, procaspase-3 (Homo sapiens, UniProt P42574); assay: procaspase-3 self-activation assay; assay type: biochemical
T1 sequence (P42574 1-277): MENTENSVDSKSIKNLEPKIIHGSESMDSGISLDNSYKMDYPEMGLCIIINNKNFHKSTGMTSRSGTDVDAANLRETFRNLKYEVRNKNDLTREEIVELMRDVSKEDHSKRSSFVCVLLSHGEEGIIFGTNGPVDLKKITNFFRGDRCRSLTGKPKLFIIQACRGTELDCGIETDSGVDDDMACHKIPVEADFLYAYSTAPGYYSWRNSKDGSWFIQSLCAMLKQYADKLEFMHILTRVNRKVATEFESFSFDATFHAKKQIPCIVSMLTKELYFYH
How it was run: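 Known promiscuous enzyme-inhibiting aggregators (panel of six) were each tested for ability to activate wild-type procaspase-3. The self-activation assay is run at 37°C.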

[2] = molecular target: T2, caspase-3 (Homo sapiens, UniProt P42574); assay: inhibition of mature caspase-3 by known aggregators; assay type: biochemical
T2 sequence (P42574 29-175 limits assumed): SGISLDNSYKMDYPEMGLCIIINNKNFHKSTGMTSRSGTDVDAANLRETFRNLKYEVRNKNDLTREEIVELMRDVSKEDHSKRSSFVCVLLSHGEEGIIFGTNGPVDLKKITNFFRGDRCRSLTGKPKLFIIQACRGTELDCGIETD
T2 sequence (P42574 176-277 limits assumed): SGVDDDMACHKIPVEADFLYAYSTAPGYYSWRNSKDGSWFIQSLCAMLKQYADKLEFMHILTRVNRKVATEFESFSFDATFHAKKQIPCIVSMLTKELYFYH

[3] = dynamic light scattering; assay type: physicochemical; conditions: DLS conc. 50 μM

| activation of procaspase-3 by known aggregators [1] | inhibition of mature caspase-3 [2] | SMILES | DLS Intensity ([3]; 25°C) | Radius ([3]; 25°C) | DLS Intensity ([3]; 37°C) [kcps] | Radius ([3]; 37°C) [nm] |
| --- | --- | --- | --- | --- | --- | --- |
| no activation | inhibited | Nc1c(/N=N/c2ccc(-c3ccc(/N=N/c4cc(S(=O)(=O)O)c5ccccc5c4N)cc3)cc2)cc(S(=O)(=O)O)c2ccccc12 [Congo red] |  |  |  |  |
|  |  | O=C1OC(c2cc(I)c(O)c(I)c2)(c2cc(I)c(O)c(I)c2)c2ccccc21 [TIPT, 3′,3″,5′,5″-tetraiodophenolpthalein] | 3903.5 kcps and 3903.5 ± 1423.0 kcps | 71.1 nm and 71.1 ± 8.6 nm | 3933.2 ± 1369.0 | 76.7 ± 7.8 |

Reference: publication PMC3253528 (Journal of the American Chemical Society, 2011)
